In paper PMC8891099 (Clinical Pharmacokinetics, 2021):
Values after ≈ are worked out from the molar mass of the structure shown.

What was measured:
[1] = Population pharmacokinetic model of finerenone in FIDELIO-DKD; assay type: in vivo, human
Summary of the method: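 Nonlinear mixed-effects model of sparse plasma levels after oral 10 or 20 mg once daily. Sampling was a month-4 trough plus post-dose samples at any time on yearly visits. Structure: two compartments with equal volumes, transit-compartment absorption and first-order elimination, starting from a phase IIb model. Covariate search used single addition and forward inclusion at p 0.01 and backward deletion at p 0.001.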

[2] = test system: patients with CKD and T2D; experiment: Parametric time-to-event exposure-response; assay type: in vivo; conditions: Homo sapiens, read-out: EC50 (half-maximal drug effect concentration)
Summary of the method: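 Parametric time-to-event model (Weibull hazard) for the first composite kidney event, with exposure-response as an Emax function driven by central-compartment concentration. Input was individual concentration-time profiles from post-hoc PK estimates, actual dosing history and covariates; typical PK parameters were used for subjects lacking them. Delay and Hill coefficient were tested. Checked by visual predictive checks with observed dropout.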

[3] = test system: patients with CKD and T2D; experiment: FIDELIO-DKD phase III study, kidney outcome events; assay type: in vivo, human; conditions: finerenone group, 504 of 2833 patients, median follow-up of 2.6 years
[4] = test system: patients with CKD and T2D; conditions: corresponding to sustained eGFR decrease ≥ 57%, under finerenone treatment ref 3; cited from earlier work
[5] = covariate parameter, population PK model
[6] = inter-individual variability, population PK model
[7] = population PK model estimate, FIDELIO-DKD patients

CCOc1ncc(C)c2c1[C@H](c1ccc(C#N)cc1OC)C(C(N)=O)=C(C)N2 [finerenone]
Effect for Korean subjects on Vc/F [1, 5]: 1.29
Effect of body weight on Vc/F [1, 5]: 0.501
Absorption lag time ([1]; fixed in population PK model): 0.215 (fixed) h
Ratio Vp/F and Vc/F ([1]; fixed in population PK model): 1 (fixed)
Relative bioavailaility ([1]; fixed in population PK model): 1 (fixed)
Covariance CL/F × Vc/F [1, 6]: 0.0442
ω^2 Vc/F [1, 6]: 0.104
dose linearity of pharmacokinetics ([1]; over the investigated dose range (10 and 20 mg once daily)): dose linear
Inter-individual variability of CL/F expressed as CV ([1]; population PK model): ^aShrinkage was 26.6%, variability expressed as CV: 31.8%
Inter-individual variability of Vc/F expressed as CV ([1]; population PK model): ^bShrinkage was 47.8%, variability expressed as CV: 33.0%
CL/F [1, 7]: 29.9 L/h
Q/F [1, 7]: 0.335 L/h
Vc/F [1, 7]: 113 L
Ka ([1]; population PK model estimate, FIDELIO-DKD patients, oral 10 or 20 mg once daily): 22.5 h⁻¹
σ^2 ([1]; residual error, population PK model): 0.313
EC50 [2]: 0.166 ng/mL (≈ 0.439 nM)
patients with a kidney event contributing to the composite endpoint [3]: 17.8%
reduction of secondary endpoint doubling of serum creatinine [4]: 32%
